Experimental data published in ChEMBL document CHEMBL1151475, “Thiopurine drugs azathioprine and 6-mercaptopurine inhibit Mycobacterium paratuberculosis growth in vitro” (2008).

Key:
[1] = test system: Mycobacterium avium subsp. paratuberculosis; assay: Antituberculosis activity against Mycobacterium paratuberculosis ATCC 19698 isolated from bovine assessed as lowest drug level producing inhibition at 10^6 CFU of inoculum by MGIT 960 susceptibility test; format: functional
Outline: (§1)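 M. paratuberculosis ATCC 19698 at 10^6 CFU per MGIT ParaTB tube in duplicate, drugs at final 1.0–64.0 μg/ml, 37°C in MGIT 960. Inhibition is the lowest concentration whose time to detection exceeds the 1:100 diluted-inoculum solvent control. No detectable growth means the tube never signals positive through 56 days.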

[2] = test system: Mycobacterium avium subsp. paratuberculosis; assay: Antituberculosis activity against Mycobacterium paratuberculosis ATCC 19698 isolated from bovine assessed as minimum drug level resulting in no detectable growth at 10^6 CFU of inoculum after 56 days by MGIT 960 susceptibility test; format: functional; outline: as §1
[3] = test system: Mycobacterium avium subsp. paratuberculosis; assay: Antituberculosis activity against Mycobacterium paratuberculosis ATCC 19698 isolated from bovine assessed as lowest drug level producing inhibition at 10^6 CFU of inoculum by agar counting method; format: functional
Outline: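 ATCC 19698 at 10^6 CFU was exposed to drug (1.0–64.0 μg/ml) in MGIT ParaTB medium at 37°C. Aliquots taken at 3 and 5 days were centrifuged, resuspended in PBS and declumped with glass beads. Serial dilutions were plated in quadruplicate on 7H10/OADC/mycobactin J and counted after 8 weeks. Inhibition is the lowest concentration giving a 2 log10 (99%) CFU reduction.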

[4] = test system: Mycobacterium avium subsp. paratuberculosis; assay: Antituberculosis activity against Mycobacterium paratuberculosis UCF-5 isolated from Crohn's disease patient assessed as minimum drug level required for inhibition by MGIT 960 susceptibility test; format: functional
Outline: (§2)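 10^5 to 10^6 CFU from single-cell suspensions inoculated in duplicate into MGIT ParaTB medium with supplement and egg yolk. Drugs were at final 0.5–64.0 μg/ml, with 128.0 μg/ml added for some strains. Tubes were incubated at 37°C in MGIT 960. Inhibition is the lowest concentration giving a time to detection longer than a drug-free 1:100 inoculum control. Killing is no positive signal through 56 days.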

[5] = test system: Mycobacterium avium subsp. paratuberculosis; assay: Antituberculosis activity against Mycobacterium paratuberculosis B238 isolated from bovine assessed as minimum drug level required for inhibition by MGIT 960 susceptibility test; format: functional; outline: as §2
Mycobacterium avium [6] = assay: Antituberculosis activity against Mycobacterium avium ATCC 35712 isolated from chicken assessed as minimum drug level required for killing after 56 days by MGIT 960 susceptibility test; format: functional; outline: as §2
[7] = test system: Mycobacterium avium subsp. paratuberculosis; assay: Antituberculosis activity against Mycobacterium paratuberculosis UCF-4 isolated from Crohn's disease patient assessed as minimum drug level required for inhibition by MGIT 960 susceptibility test; format: functional; outline: as §2
[8] = test system: Mycobacterium avium subsp. paratuberculosis; assay: Antituberculosis activity against Mycobacterium paratuberculosis B236 isolated from bovine assessed as minimum drug level required for inhibition by MGIT 960 susceptibility test; format: functional; outline: as §2
Mycobacterium avium [9] = assay: Antituberculosis activity against Mycobacterium avium ATCC 35712 isolated from chicken assessed as minimum drug level required for inhibition by MGIT 960 susceptibility test; format: functional; outline: as §2
[10] = test system: Mycobacterium avium subsp. paratuberculosis; assay: Antituberculosis activity against Mycobacterium paratuberculosis UCF-7 isolated from Crohn's disease patient assessed as minimum drug level required for killing after 56 days by MGIT 960 susceptibility test; format: functional; outline: as §2
[11] = test system: Mycobacterium avium subsp. paratuberculosis; assay: Antituberculosis activity against Mycobacterium paratuberculosis UCF-7 isolated from Crohn's disease patient assessed as minimum drug level required for inhibition by MGIT 960 susceptibility test; format: functional; outline: as §2
[12] = test system: Mycobacterium avium subsp. paratuberculosis; assay: Antituberculosis activity against Mycobacterium paratuberculosis B238 isolated from bovine assessed as minimum drug level required for killing after 56 days by MGIT 960 susceptibility test; format: functional; outline: as §2
[13] = test system: Mycobacterium avium subsp. paratuberculosis; assay: Antituberculosis activity against Mycobacterium paratuberculosis B213 isolated from bovine assessed as minimum drug level required for killing after 56 days by MGIT 960 susceptibility test; format: functional; outline: as §2
[14] = test system: Mycobacterium avium subsp. paratuberculosis; assay: Antituberculosis activity against Mycobacterium paratuberculosis UCF-4 isolated from Crohn's disease patient assessed as minimum drug level required for killing after 56 days by MGIT 960 susceptibility test; format: functional; outline: as §2
[15] = test system: Mycobacterium avium subsp. paratuberculosis; assay: Antituberculosis activity against Mycobacterium paratuberculosis JTC303 isolated from bovine assessed as minimum drug level required for inhibition by MGIT 960 susceptibility test; format: functional; outline: as §2
[16] = test system: Mycobacterium avium subsp. paratuberculosis; assay: Antituberculosis activity against Mycobacterium paratuberculosis B236 isolated from bovine assessed as minimum drug level required for killing after 56 days by MGIT 960 susceptibility test; format: functional; outline: as §2
[17] = test system: Mycobacterium avium subsp. paratuberculosis; assay: Antituberculosis activity against Mycobacterium paratuberculosis UCF-5 isolated from Crohn's disease patient assessed as minimum drug level required for killing after 56 days by MGIT 960 susceptibility test; format: functional; outline: as §2
[18] = test system: Mycobacterium avium subsp. paratuberculosis; assay: Antituberculosis activity against Mycobacterium paratuberculosis JTC303 isolated from bovine assessed as minimum drug level required for killing after 56 days by MGIT 960 susceptibility test; format: functional; outline: as §2
[19] = test system: Mycobacterium avium subsp. paratuberculosis; assay: Antituberculosis activity against Mycobacterium paratuberculosis B213 isolated from bovine assessed as minimum drug level required for inhibition by MGIT 960 susceptibility test; format: functional; outline: as §2
Mycobacterium avium [20] = assay: Antituberculosis activity against Mycobacterium avium JTC48627 isolated from bison fecal sample assessed as minimum drug level required for inhibition by MGIT 960 susceptibility test; format: functional, Feces; outline: as §2
Mycobacterium avium [21] = assay: Antituberculosis activity against Mycobacterium avium EPA3 isolated from water assessed as minimum drug level required for killing within 15 days by MGIT 960 susceptibility test; format: functional
Enterococcus faecalis [22] = assay: Antituberculosis activity against Enterococcus faecalis ATCC 29212 isolated from human urine assessed as minimum drug level required for inhibition by MGIT 960 susceptibility test; format: functional
Escherichia coli [23] = assay: Antituberculosis activity against Escherichia coli ATCC 25922 clinical isolate assessed as minimum drug level required for killing after 56 days by MGIT 960 susceptibility test; format: functional
Mycobacterium avium [24] = assay: Antituberculosis activity against Mycobacterium avium 104 isolated from AIDS patient assessed as minimum drug level required for inhibition by MGIT 960 susceptibility test; format: functional; outline: as §2
Mycobacterium avium [25] = assay: Antituberculosis activity against Mycobacterium avium ATCC 25291 isolated from chicken assessed as minimum drug level required for killing within 15 days by MGIT 960 susceptibility test; format: functional
Mycobacterium avium [26] = assay: Antituberculosis activity against Mycobacterium avium WSLH1544 isolated from water assessed as minimum drug level required for killing within 15 days by MGIT 960 susceptibility test; format: functional
Mycolicibacterium phlei [27] = assay: Antituberculosis activity against Mycobacterium phlei ATCC 11758 assessed as minimum drug level required for killing after 56 days by MGIT 960 susceptibility test; format: functional
Outline: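 Duplicate MGIT ParaTB tubes with egg yolk and supplement received 10^5 to 10^6 CFU and thiopurine (in 0.05 M NaOH/10 mM PBS) at final 0.5 to 64.0 μg/ml, plus 128.0 μg/ml for some strains. Tubes were incubated at 37°C in the MGIT 960. The value is the minimum concentration whose tubes never signalled positive by 56 days.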

[28] = test system: Mycolicibacterium smegmatis; assay: Antituberculosis activity against Mycobacterium smegmatis ATCC 14468 assessed as minimum drug level required for inhibition by MGIT 960 susceptibility test; format: functional
Outline: (§3)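 MGIT ParaTB tubes were supplemented with egg yolk and inoculated in duplicate with 10^5 to 10^6 CFU from single-cell suspensions. Thiopurines were dissolved in 0.05 M NaOH in 10 mM PBS and tested at final 0.5 to 64.0 μg/ml, with 128.0 μg/ml added for some strains. Tubes ran at 37°C in the MGIT 960. The value is the lowest concentration giving a time-to-detection longer than a drug-free 1:100 inoculum control.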

[29] = test system: Mycobacterium avium subsp. paratuberculosis; assay: Antituberculosis activity against Mycobacterium paratuberculosis B244 isolated from bovine assessed as minimum drug level required for inhibition by MGIT 960 susceptibility test; format: functional; outline: as §2
[30] = test system: Mycolicibacterium smegmatis; assay: Antituberculosis activity against Mycobacterium smegmatis ATCC 14468 assessed as minimum drug level required for killing after 56 days by MGIT 960 susceptibility test; format: functional; outline: as §2
Mycobacterium avium [31] = assay: Antituberculosis activity against Mycobacterium avium JTC981 isolated from bongo fecal sample assessed as minimum drug level required for inhibition by MGIT 960 susceptibility test; format: functional, Feces; outline: as §2
Escherichia coli [32] = assay: Antituberculosis activity against Escherichia coli ATCC 25922 clinical isolate assessed as minimum drug level required for inhibition by MGIT 960 susceptibility test; format: functional
Mycobacterium avium [33] = assay: Antituberculosis activity against Mycobacterium avium ATCC 25291 isolated from chicken assessed as minimum drug level required for inhibition by MGIT 960 susceptibility test; format: functional; outline: as §2
Mycobacterium avium [34] = assay: Antituberculosis activity against Mycobacterium avium JTC48627 isolated from bison fecal sample assessed as minimum drug level required for killing within 15 days by MGIT 960 susceptibility test; format: functional, Feces
Mycolicibacterium phlei [35] = assay: Antituberculosis activity against Mycobacterium phlei ATCC 11758 assessed as minimum drug level required for inhibition by MGIT 960 susceptibility test; format: functional; outline: as §3
[36] = test system: Mycobacterium avium subsp. paratuberculosis; assay: Antituberculosis activity against Mycobacterium paratuberculosis UCF-8 isolated from Crohn's disease patient assessed as minimum drug level required for inhibition by MGIT 960 susceptibility test; format: functional; outline: as §2
[37] = test system: Mycobacterium avium subsp. paratuberculosis; assay: Antituberculosis activity against Mycobacterium paratuberculosis ATCC 19698 isolated from bovine assessed as lowest drug level required for killing by MGIT 960 susceptibility test; format: functional; outline: as §1
Enterococcus faecalis [38] = assay: Antituberculosis activity against Enterococcus faecalis ATCC 29212 isolated from human urine assessed as minimum drug level required for killing after 56 days by MGIT 960 susceptibility test; format: functional
Mycobacterium avium [39] = assay: Antituberculosis activity against Mycobacterium avium JTC981 isolated from bongo fecal sample assessed as minimum drug level required for killing within 15 days by MGIT 960 susceptibility test; format: functional, Feces
Mycobacterium avium [40] = assay: Antituberculosis activity against Mycobacterium avium 104 isolated from AIDS patient assessed as minimum drug level required for killing within 15 days by MGIT 960 susceptibility test; format: functional
[41] = test system: Mycobacterium avium subsp. paratuberculosis; assay: Antituberculosis activity against Mycobacterium paratuberculosis B244 isolated from bovine assessed as minimum drug level required for killing after 56 days by MGIT 960 susceptibility test; format: functional; outline: as §2

Measured: Activity

Nc1ccc(O)c(C(=O)O)c1 [MESALAMINE]
>64 µg/mL: [1] | [2] | [3]

O=C(O)c1cc(/N=N/c2ccc(S(=O)(=O)Nc3ccccn3)cc2)ccc1O [SULFASALAZINE]
>64 µg/mL: [1] | [2] | [3]

CC[C@H]1OC(=O)[C@H](C)[C@@H](O[C@H]2C[C@@](C)(OC)[C@@H](O)[C@H](C)O2)[C@H](C)[C@@H](O[C@@H]2O[C@H](C)C[C@H](N(C)C)[C@H]2O)[C@](C)(O)C[C@@H](C)CN(C)[C@H](C)[C@@H](O)[C@]1(C)O [AZITHROMYCIN]
>0.5 µg/mL: [5]
2 µg/mL: [13] | [14] | [17]
4 µg/mL: [1] | [16] | [18] | [3]
16 µg/mL: Mycobacterium avium [6] | [2]
1 µg/mL: [7] | Mycobacterium avium [9] | [10] | [12] | [15] | [19]
0.5 µg/mL: [4] | [8] | [11]

Cn1cnc([N+](=O)[O-])c1Sc1ncnc2[nH]cnc12 [AZATHIOPRINE]
16 µg/mL: [5] | [10] | [37]
4 µg/mL: [7]
1 µg/mL: [11]
>32 µg/mL: [12] | [13] | [14] | [16] | [17] | [18] | [41]
32 µg/mL: Mycolicibacterium phlei [27]
8 µg/mL: [8] | [29] | [19]
>128 µg/mL: Enterococcus faecalis [22] | Escherichia coli [23] | [28] | [30] | Escherichia coli [32] | Enterococcus faecalis [38]
2 µg/mL: [4] | Mycolicibacterium phlei [35] | [36] | [15]
64 µg/mL: Mycobacterium avium [20]
>64 µg/mL: Mycobacterium avium [21] | Mycobacterium avium [24] | Mycobacterium avium [25] | Mycobacterium avium [26] | Mycobacterium avium [9] | Mycobacterium avium [31] | Mycobacterium avium [33] | Mycobacterium avium [34] | Mycobacterium avium [39] | Mycobacterium avium [40]
